From ChEMBL document CHEMBL4831489, “Design and synthesis of the first indole-based blockers of Panx-1 channel” (Eur J Med Chem, 2021)
The source made the active and inactive calls.

Organism: Mus musculus
Assay: Antiallodynic activity in oxaliplatin-induced neuropathy pain CD-1 mouse model assessed as reversal of enhancement of pain threshold at 0.3 nmol, IT measured after 45 mins by cold plate assay
Assay type: functional, organism-based
Conditions: not given
Procedure, shortened: (§1)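 Male CD-1 mice (22–25 g) given oxaliplatin 2.4 mg kg⁻¹ i.p. in 5% glucose on days 1–2, 5–9 and 12–14. Test agents were dissolved in saline and injected intrathecally (5 µl, L4–L5) at 0.1–1 nmol from day 14. Cold plate held at 4 °C. Latency to first paw lift/lick was recorded every 15 min.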
O=C(O)c1ccc(CNS(=O)(=O)c2ccc3c(c2)cc(C(=O)O)n3Cc2ccc(C(=O)O)cc2)cc1 was tested, and the Activity was “Active”.

Organism: Mus musculus
Assay: Antiallodynic activity in oxaliplatin-induced neuropathy pain CD-1 mouse model assessed as reversal of enhancement of pain threshold at 1 nmol, IT measured after 45 to 90 mins by cold plate assay
Assay type: functional, organism-based
Conditions: time 45-90 min
Procedure, shortened: (§2)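 Male CD-1 mice (22–25 g) were given oxaliplatin 2.4 mg kg−1 i.p. in 5% glucose on days 1–2, 5–9 and 12–14, with vehicle controls. Behavioural tests were done on day 15. Compounds in saline were injected intrathecally at L4–L5 at 0.1–1 nmol. Mice were placed on a 4 °C cold plate, and latency to the first hind-paw lifting or licking was recorded every 15 min.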
O=C(O)c1cn(CCCc2ccccc2)c2ccc([N+](=O)[O-])cc12 was tested, and the Activity was “Active”.

Organism: Mus musculus
Assay: Antiallodynic activity in oxaliplatin-induced neuropathy pain CD-1 mouse model assessed as reversal of enhancement of pain threshold at 1 nmol, IT measured after 60 to 105 mins by cold plate assay
Assay type: functional, organism-based
Conditions: time 60-105 min
Procedure, shortened: as §1
With O=C(O)c1ccc(CNS(=O)(=O)c2ccc3c(c2)cc(C(=O)O)n3Cc2ccc(C(=O)O)cc2)cc1 the Activity was “Active”.

What follows are molecules tested against Gap junction beta-1 protein (Homo sapiens) (UniProt P08034) (assay: Inhibition of wild type Cx32(E143) (unknown origin) expressed in Xenopus laevis oocytes assessed as at holding potential of -10 mV and stepped in 5 mV test pulses of 5 sec duration at 10 uM measured by Voltage clamp assay relative to control). Conditions: Oocyte.
Chain of Gap junction beta-1 protein (Homo sapiens) (P08034 whole entry): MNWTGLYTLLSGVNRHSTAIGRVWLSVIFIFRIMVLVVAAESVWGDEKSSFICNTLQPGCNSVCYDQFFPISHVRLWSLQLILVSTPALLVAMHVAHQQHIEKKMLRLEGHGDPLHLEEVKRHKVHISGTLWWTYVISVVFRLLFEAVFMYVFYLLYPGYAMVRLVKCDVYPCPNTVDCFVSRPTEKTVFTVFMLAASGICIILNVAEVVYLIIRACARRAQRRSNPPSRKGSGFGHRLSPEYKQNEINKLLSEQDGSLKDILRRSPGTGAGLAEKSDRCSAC
Assay type: cell-based
O=C(O)c1ccc(Cn2c(C(=O)O)cc3cc(S(=O)(=O)N(Cc4ccccc4)Cc4ccccc4)ccc32)cc1 showed an inhibition of 0%. In the case of O=C(O)c1ccc(CNS(=O)(=O)c2ccc3c(c2)cc(C(=O)O)n3Cc2ccc(C(=O)O)cc2)cc1, the inhibition is reported as 0%. O=C(O)c1cc2cc(S(=O)(=O)N(Cc3ccccc3)Cc3ccccc3)ccc2n1Cc1ccccc1 showed an inhibition of 20%. Work on NS(=O)(=O)c1ccc2c(c1)cc(C(=O)O)n2Cc1ccccc1 yielded an inhibition of 15%. In the case of O=C(O)c1cn(CCCc2ccccc2)c2ccc([N+](=O)[O-])cc12, the inhibition is reported as 0%.

The molecules below were run on Mus musculus (assay: Antiallodynic activity in oxaliplatin-induced neuropathy pain IT dosed CD-1 mouse model assessed as reversal of enhancement of pain threshold by measuring minimum effective dose measured 60 to 75 mins by cold plate assay). Conditions: dose 0.3 nmol, time 60-75 min.
Assay type: functional, organism-based
Procedure, shortened: as §2
For O=C(O)c1cn(CCCc2ccccc2)c2ccc([N+](=O)[O-])cc12, the Activity was “Active”.

What follows are molecules tested against Pannexin-1 (Mus musculus, UniProt Q9JIP4) (assay: Inhibition of mouse Panx-1 expressed in Xenopus laevis oocytes assessed as inhibition of membrane current cells held at -60 mV and voltage steps to +60 mV in presence of CBX measured by Whole cell voltage clamp assay relative to control). Conditions: not given.
Chain of Pannexin-1 (Q9JIP4 whole entry): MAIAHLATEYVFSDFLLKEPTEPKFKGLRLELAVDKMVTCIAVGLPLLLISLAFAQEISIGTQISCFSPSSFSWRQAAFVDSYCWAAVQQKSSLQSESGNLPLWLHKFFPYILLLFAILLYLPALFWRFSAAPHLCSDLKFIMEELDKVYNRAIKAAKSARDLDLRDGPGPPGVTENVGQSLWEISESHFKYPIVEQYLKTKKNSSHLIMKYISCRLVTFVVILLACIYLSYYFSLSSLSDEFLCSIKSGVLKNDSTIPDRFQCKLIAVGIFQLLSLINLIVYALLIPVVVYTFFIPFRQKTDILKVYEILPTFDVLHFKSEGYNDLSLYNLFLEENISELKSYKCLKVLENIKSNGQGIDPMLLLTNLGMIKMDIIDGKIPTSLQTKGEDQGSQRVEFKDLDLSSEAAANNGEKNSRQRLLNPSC
Assay type: cell-based, Oocyte
Procedure, shortened: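 Two-electrode voltage clamp of Panx-1-expressing Xenopus oocytes perfused with OR2, pH 7.5. Holding potential −60 mV, with repetitive 5 s steps to +60 mV at 0.1 Hz. Compound was applied at increasing concentrations to build dose–response curves and derive IC50.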
In the case of O=C(O)c1ccc(Cn2c(C(=O)O)cc3cc(S(=O)(=O)N(Cc4ccccc4)Cc4ccccc4)ccc32)cc1, the IC50 is reported as 0.25 µM. Work on O=C(O)c1cc([N+](=O)[O-])ccc1NCCCc1ccccc1 [5-NITRO-2-PHENYLPROPYLAMINOBENZOIC ACID [NPPB]] yielded an IC50 of 50 µM. Work on O=C(O)c1ccc(CNS(=O)(=O)c2ccc3c(c2)cc(C(=O)O)n3Cc2ccc(C(=O)O)cc2)cc1 yielded an IC50 of 0.8 µM. With CCN(Cc1cccc(S(=O)(=O)O)c1)c1ccc(C(=C2C=CC(=[N+](CC)Cc3cccc(S(=O)(=O)O)c3)C=C2)c2ccccc2S(=O)(=O)[O-])cc1 the IC50 was 0.27 µM. O=C(O)c1ccc(Cn2c(C(=O)O)cc3cc([N+](=O)[O-])ccc32)cc1 showed an IC50 of 4.9 µM. O=C(O)c1cc2cc([N+](=O)[O-])ccc2n1CCCc1ccccc1 showed an IC50 of 23.1 µM. In the case of CCCN(CCC)S(=O)(=O)c1ccc(C(=O)O)cc1 [PROBENECID], the IC50 is reported as 150 µM. With O=C(O)c1cn(CCCc2ccccc2)c2ccc([N+](=O)[O-])cc12 the IC50 was 12.4 µM. Molecule O=C(O)c1cn(Cc2ccccc2)c2ccc([N+](=O)[O-])cc12 has an IC50 of 27.5 µM.

These molecules were tested against T1, P2X purinoceptor 7 (Homo sapiens) (UniProt Q99572) (assay: Inhibition of human P2X7R expressed in Xenopus laevis oocytes assessed as inhibition of BzATP-induced cell membrane current at 10 uM measured by Whole cell voltage clamp assay relative to control). Conditions: Oocyte.
T1 sequence (whole entry): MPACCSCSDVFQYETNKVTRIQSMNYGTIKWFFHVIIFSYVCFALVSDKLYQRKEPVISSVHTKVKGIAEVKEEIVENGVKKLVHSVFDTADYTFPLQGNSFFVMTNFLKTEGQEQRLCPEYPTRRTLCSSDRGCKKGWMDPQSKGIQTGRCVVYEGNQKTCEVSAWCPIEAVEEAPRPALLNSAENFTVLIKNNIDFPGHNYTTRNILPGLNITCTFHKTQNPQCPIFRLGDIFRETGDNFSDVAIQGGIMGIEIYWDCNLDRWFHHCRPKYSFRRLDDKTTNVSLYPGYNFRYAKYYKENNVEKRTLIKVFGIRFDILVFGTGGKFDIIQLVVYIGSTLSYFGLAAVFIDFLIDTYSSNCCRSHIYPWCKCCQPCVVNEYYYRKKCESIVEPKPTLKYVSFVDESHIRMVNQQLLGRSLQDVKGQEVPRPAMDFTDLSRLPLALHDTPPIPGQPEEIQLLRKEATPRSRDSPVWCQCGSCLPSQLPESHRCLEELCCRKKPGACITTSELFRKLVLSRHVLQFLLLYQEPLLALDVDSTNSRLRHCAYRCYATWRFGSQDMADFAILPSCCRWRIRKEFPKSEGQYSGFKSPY
Assay type: cell-based
In the case of O=C(O)c1ccc(Cn2c(C(=O)O)cc3cc(S(=O)(=O)N(Cc4ccccc4)Cc4ccccc4)ccc32)cc1, the inhibition is reported as 61.8%. O=C(O)c1ccc(CNS(=O)(=O)c2ccc3c(c2)cc(C(=O)O)n3Cc2ccc(C(=O)O)cc2)cc1 gave an inhibition of 0%. With O=C(O)c1cc2cc(S(=O)(=O)N(Cc3ccccc3)Cc3ccccc3)ccc2n1Cc1ccccc1 the inhibition was 0%. With NS(=O)(=O)c1ccc2c(c1)cc(C(=O)O)n2Cc1ccccc1 the inhibition was 15%. With O=C(O)c1cn(CCCc2ccccc2)c2ccc([N+](=O)[O-])cc12 the inhibition was 0%.

What follows are molecules tested against Pannexin-1 (Mus musculus) (UniProt Q9JIP4) (assay: Inhibition of mouse Panx-1 expressed in Xenopus laevis oocytes assessed as inhibition of membrane current cells held at -60 mV and voltage steps to +60 mV in presence of CBX at 50 uM measured by Whole cell voltage clamp assay relative to control). Conditions: Oocyte.
Chain of Pannexin-1 (Mus musculus) (Q9JIP4 whole entry): as the sequence (Q9JIP4 whole entry) above
Assay type: cell-based
Procedure, shortened: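 Xenopus oocytes expressing Panx-1 were studied by two-electrode voltage clamp (3 M KCl electrodes) under continuous perfusion with OR2 Ringer, pH 7.5. Cells were held at −60 mV, with 5 s steps to +60 mV at 0.1 Hz. Compounds were screened at 50 µM and inhibition expressed as % of membrane current, n = 1–3 oocytes.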
O=C(O)c1ccc(Cn2cc(C(=O)O)c3cc([N+](=O)[O-])ccc32)cc1 gave an inhibition of 54%. O=C(O)c1ccc(Cn2c(C(=O)O)cc3cc(S(=O)(=O)N(Cc4ccccc4)Cc4ccccc4)ccc32)cc1 gave an inhibition of 100%. O=C(O)c1cc2cc([N+](=O)[O-])ccc2n1Cc1ccccc1 showed an inhibition of 51.3%. O=C(O)c1ccc(CNS(=O)(=O)c2ccc3c(c2)cc(C(=O)O)n3Cc2ccc(C(=O)O)cc2)cc1 showed an inhibition of 100%. Work on O=C(O)c1cc2cc(S(=O)(=O)N(Cc3ccccc3)Cc3ccccc3)ccc2n1Cc1ccccc1 yielded an inhibition of 41%. Molecule O=C(O)c1cc2cc(N(Cc3ccccc3)Cc3ccccc3)ccc2n1Cc1ccccc1 has an inhibition of 0%. O=C(O)c1cn(CCCCc2ccccc2)c2ccc([N+](=O)[O-])cc12 gave an inhibition of 65.7%. O=C(O)c1ccc(CN(Cc2ccc(C(=O)O)cc2)S(=O)(=O)c2ccc3c(c2)cc(C(=O)O)n3Cc2ccc(C(=O)O)cc2)cc1 showed an inhibition of 79%. Work on NS(=O)(=O)c1ccc2c(c1)cc(C(=O)O)n2Cc1ccccc1 yielded an inhibition of 29.3%. Molecule O=C(O)c1ccc(Cn2c(C(=O)O)cc3cc([N+](=O)[O-])ccc32)cc1 has an inhibition of 61%. Molecule O=C(O)c1cc2cc(S(=O)(=O)NCCc3ccccc3)ccc2n1CCc1ccccc1 has an inhibition of 57.7%. Work on O=C(O)c1ccc(CCn2cc(C(=O)O)c3cc([N+](=O)[O-])ccc32)cc1 yielded an inhibition of 73%. O=C(O)c1cc2cc(S(=O)(=O)NCc3ccccc3)ccc2n1Cc1ccccc1 gave an inhibition of 42%. With O=C(O)c1cn(CCc2ccccc2)c2ccc([N+](=O)[O-])cc12 the inhibition was 52.7%. In the case of O=C(O)c1cc2cc(S(=O)(=O)N(CCc3ccccc3)Cc3ccccc3)ccc2n1CCc1ccccc1, the inhibition is reported as 37.3%. In the case of O=C(O)c1cc2cc([N+](=O)[O-])ccc2n1CCCc1ccccc1, the inhibition is reported as 65.5%. With O=C(O)c1cc2cc([N+](=O)[O-])ccc2n1CCCCCc1ccccc1 the inhibition was 58%. In the case of O=C(O)c1cc2cc([N+](=O)[O-])ccc2n1CCc1ccccc1, the inhibition is reported as 56.3%. For O=C(O)c1cn(CCCCCc2ccccc2)c2ccc([N+](=O)[O-])cc12, the inhibition was 32.3%. For O=C(O)c1cn(Cc2ccccc2)c2ccc(N(Cc3ccccc3)Cc3ccccc3)cc12, the inhibition was 19.5%. Molecule O=C(O)c1cn(CCCc2ccccc2)c2ccc([N+](=O)[O-])cc12 has an inhibition of 71%. In the case of NS(=O)(=O)c1ccc2c(c1)cc(C(=O)O)n2Cc1ccc(C(=O)O)cc1, the inhibition is reported as 61.7%. Work on O=C(O)c1ccc(CCn2c(C(=O)O)cc3cc([N+](=O)[O-])ccc32)cc1 yielded an inhibition of 31.7%. O=C(O)c1cn(Cc2ccccc2)c2ccc([N+](=O)[O-])cc12 gave an inhibition of 65%. Work on O=C(O)c1cc2cc(S(=O)(=O)N(Cc3ccccc3)Cc3ccccc3)ccc2n1CCc1ccccc1 yielded an inhibition of 41.3%.

Organism: Mus musculus
Assay: Antiallodynic activity in oxaliplatin-induced neuropathy pain CD-1 mouse model assessed as reversal of enhancement of pain threshold at 0.3 to 1 nmol, IT measured after 80 mins by cold plate assay
Assay type: functional, organism-based
Conditions: dose 0.3-1 nmol
Procedure, shortened: as §1
With O=C(O)c1cc2cc(N(Cc3ccccc3)Cc3ccccc3)ccc2n1Cc1ccccc1 the Activity was “inactive”.
